Experimental data taken from ChEMBL document CHEMBL1641399, “Phytochemical investigations of Stemona curtisii and synthetic studies on stemocurtisine alkaloids” (2010).
In brackets after ≈: the same amount, converted by molar mass.

Assays:
[1] = molecular target: Acetylcholinesterase (Homo sapiens) (UniProt P22303)
Cryptococcus neoformans = experiment: Antimicrobial activity against Cryptococcus neoformans; assay type: functional
Procedure, shortened: (§1)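 Antifungal test read as MIC (µg/mL), following a previously published procedure, with amphotericin B run as positive control.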

Staphylococcus aureus [2] = experiment: Antimicrobial activity against Staphylococcus aureus; assay type: functional
Procedure, shortened: (§2)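 Antibacterial MIC determination in µg/mL against a bacterial panel that includes Streptococcus pyogenes, with gentamicin as positive control; otherwise run by a literature procedure.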

Klebsiella pneumoniae = experiment: Antimicrobial activity against Klebsiella pneumoniae; assay type: functional
Candida albicans = experiment: Antimicrobial activity against Candida albicans; assay type: functional
Procedure, shortened: as §1

Streptococcus pyogenes = experiment: Antimicrobial activity against Streptococcus pyogenes; assay type: functional
Procedure, shortened: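 Antibacterial test read as MIC (µg/mL), following a previously published procedure, with gentamicin run as positive control.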

Escherichia coli = experiment: Antimicrobial activity against Escherichia coli; assay type: functional
Staphylococcus aureus [3] = experiment: Antimicrobial activity against methicillin-resistant Staphylococcus aureus; assay type: functional
Procedure, shortened: as §2

Sequence of Acetylcholinesterase (Homo sapiens) (P22303 whole entry): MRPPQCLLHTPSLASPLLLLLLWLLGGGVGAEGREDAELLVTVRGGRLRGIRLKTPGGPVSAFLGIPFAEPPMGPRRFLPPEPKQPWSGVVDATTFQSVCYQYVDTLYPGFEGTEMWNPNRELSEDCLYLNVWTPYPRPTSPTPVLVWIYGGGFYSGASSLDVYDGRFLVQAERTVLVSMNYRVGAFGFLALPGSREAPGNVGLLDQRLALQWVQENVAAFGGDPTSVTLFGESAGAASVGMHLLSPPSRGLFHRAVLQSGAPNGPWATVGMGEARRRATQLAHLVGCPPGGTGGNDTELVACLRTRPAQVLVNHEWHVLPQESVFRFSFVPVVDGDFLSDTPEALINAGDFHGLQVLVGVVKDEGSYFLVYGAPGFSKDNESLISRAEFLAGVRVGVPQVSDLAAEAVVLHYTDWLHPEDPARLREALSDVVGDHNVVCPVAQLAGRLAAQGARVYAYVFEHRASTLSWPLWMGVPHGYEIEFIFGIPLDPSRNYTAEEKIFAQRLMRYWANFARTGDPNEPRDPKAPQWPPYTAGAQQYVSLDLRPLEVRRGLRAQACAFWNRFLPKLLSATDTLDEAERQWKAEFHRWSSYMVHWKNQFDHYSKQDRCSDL

| Compound | MIC [1] | MIC (Cryptococcus neoformans) | MIC (Staphylococcus aureus [2]) | MIC (Klebsiella pneumoniae) | MIC (Candida albicans) | MIC (Streptococcus pyogenes) | MIC (Escherichia coli) | MIC (Staphylococcus aureus [3]) |
| --- | --- | --- | --- | --- | --- | --- | --- | --- |
| CC/C=C/C12C3CC4C5[C@@H](C)/C(=C6/OC(=O)C(C)=C6OC)O[C@]5(O3)C1CCN42 (some centres undefined) | 5 ng |  |  |  |  |  |  |  |
| COc1cc(-c2cc3c(O)cccc3o2)c(C)c(OC)c1C [STEMOFURAN J] |  | 250 µg/mL (≈ 838 µM) | 250 µg/mL (≈ 838 µM) | 250 µg/mL (≈ 838 µM) | 250 µg/mL (≈ 838 µM) | 250 µg/mL (≈ 838 µM) | 250 µg/mL (≈ 838 µM) | 250 µg/mL (≈ 838 µM) |
| COc1c(C)c(O)c(C)c(-c2cc3c(O)cccc3o2)c1C [STEMOFURAN F] |  | 250 µg/mL (≈ 838 µM) | 250 µg/mL (≈ 838 µM) | 250 µg/mL (≈ 838 µM) | 250 µg/mL (≈ 838 µM) | 250 µg/mL (≈ 838 µM) | 250 µg/mL (≈ 838 µM) | 250 µg/mL (≈ 838 µM) |
| C[C@@H]1[C@H](O)[C@@H](C)/C=C/C=C/C=C/C=C/C=C/C=C/C=C/[C@H](O[C@@H]2O[C@H](C)[C@@H](O)[C@H](N)[C@@H]2O)C[C@@H]2O[C@](O)(C[C@@H](O)C[C@@H](O)[C@H](O)CC[C@@H](O)C[C@@H](O)CC(=O)O[C@H]1C)C[C@H](O)[C@H]2C(=O)O [AMPHOTERICIN B] |  | 250 µg/mL (≈ 271 µM) | 250 µg/mL (≈ 271 µM) | 250 µg/mL (≈ 271 µM) | 250 µg/mL (≈ 271 µM) | 250 µg/mL (≈ 271 µM) | 250 µg/mL (≈ 271 µM) | 250 µg/mL (≈ 271 µM) |
| GENTAMICIN |  | 250 µg/mL | 250 µg/mL | 250 µg/mL | 250 µg/mL | 250 µg/mL | 250 µg/mL | 250 µg/mL |
| COc1cc(-c2cc3c(O)cccc3o2)c(C)c(O)c1C [STEMOFURAN E] |  | 250 µg/mL (≈ 879 µM) | 250 µg/mL (≈ 879 µM) | 250 µg/mL (≈ 879 µM) | 250 µg/mL (≈ 879 µM) | 250 µg/mL (≈ 879 µM) | 250 µg/mL (≈ 879 µM) | 250 µg/mL (≈ 879 µM) |
| COc1c(C)c(O)c(C)c(-c2cc3ccccc3o2)c1C [STEMOFURAN K] |  | 250 µg/mL (≈ 885 µM) | 250 µg/mL (≈ 885 µM) | 250 µg/mL (≈ 885 µM) | 250 µg/mL (≈ 885 µM) | 250 µg/mL (≈ 885 µM) | 250 µg/mL (≈ 885 µM) | 250 µg/mL (≈ 885 µM) |
| CC[C@H](O)[C@@H]1CC[C@@H]2O[C@@]34CCC[N+]1([O-])[C@@H]2[C@H]3[C@H](C)/C(=C1/OC(=O)C(C)=C1OC)O4 (some centres undefined) | 100 ng |  |  |  |  |  |  |  |
